The record followed here is ChEMBL document CHEMBL1148824, “Quinazolinone derivatives as orally available ghrelin receptor antagonists for the treatment of diabetes and obesity” (J Med Chem, 2007).

For one data set, the target named is Ghrelin receptor (Ovis aries, UniProt Q8MHZ5). Nature of the data set: Displacement of [125I]ghrelin from ovine recombinant GHSR1a expressed in HEK293F cells after 6 hrs by scintillation proximity assay. It is filed as cell-based.
Data set [1] can be described thus: Cmax in Wistar rat at 10 mg/kg, po. The format is ADME, organism-based. Set-up: dose 10 mg/kg, route oral. Particulars: in vivo.
Data set [2] concerns the target T1, Growth hormone secretagogue receptor type 1 (Homo sapiens, UniProt Q92847). Nature of the data set: Agonist activity at human recombinant GHSR1a expressed in HEK293F cells assessed as stimulation of [35S]GTP-gamma-S binding relative to ghrelin. The format is functional, cell-based. In short, it runs like this: (§1)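 Functional read-out as GTPγS binding to membranes from HEK293F cells overexpressing recombinant GHS-R1a; values are the mean of at least two replicates.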
(GTPγS resists hydrolysis and so accumulates on activated G proteins.)

For data set [3], the target named is T1, Growth hormone secretagogue receptor type 1. Briefly: Antagonist activity at human recombinant GHSR1a expressed in HEK293F cells by [35S]GTP-gamma-S binding assay. It is filed as functional, cell-based. A digest of the protocol:
as §1

A short description of data set [4]: Cmax in Wistar rat at 3 mg/kg, po. It is filed as ADME, organism-based. Set-up: dose 3 mg/kg, route oral. As to conditions: in vivo. In short, it runs like this: (§2)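 Wistar rat pharmacokinetic screen; single oral dose of 3 mg/kg in PEG400/methanesulfonic acid (80:20) vehicle; plasma exposure measured.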
The target of data set [5] is T2, 5-hydroxytryptamine receptor 2C (Homo sapiens, UniProt P28335).
T2 sequence (P28335 whole entry): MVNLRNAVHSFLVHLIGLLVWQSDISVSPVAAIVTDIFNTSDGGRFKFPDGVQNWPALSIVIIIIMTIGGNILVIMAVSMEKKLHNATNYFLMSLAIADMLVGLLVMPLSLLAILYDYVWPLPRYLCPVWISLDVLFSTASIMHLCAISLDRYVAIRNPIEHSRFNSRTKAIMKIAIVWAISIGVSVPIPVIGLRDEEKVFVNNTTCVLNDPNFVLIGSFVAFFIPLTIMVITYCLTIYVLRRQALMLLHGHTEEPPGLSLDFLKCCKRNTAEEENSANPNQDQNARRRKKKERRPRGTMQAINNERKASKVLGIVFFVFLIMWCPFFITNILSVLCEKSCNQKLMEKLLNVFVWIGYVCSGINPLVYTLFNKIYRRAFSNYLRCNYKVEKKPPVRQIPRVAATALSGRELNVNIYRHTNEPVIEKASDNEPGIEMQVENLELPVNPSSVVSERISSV
Briefly: Displacement of […] from 5HT2c receptor. For orientation: In a radioligand displacement assay an active substance lowers the binding of a labelled ligand.

Data set [6] in a line: Aqueous solubility at pH 7.2. The format is physicochemical.
The target in a further data set is Cytochrome P450 2D6 (Homo sapiens, UniProt P10635). Nature of the data set: Inhibition of CYP2D6. The format is ADME.
Data set [7] is described as follows: Cmax in po dosed DIO C57BL/6 mouse after 5 hrs. It is filed as ADME, organism-based. Particulars: in vivo. The arrangement: route oral.
Another data set deals with Brain. Nature of the data set: Drug level in po dosed DIO C57BL/6 mouse brain after 5 hrs relative to plasma concentration. It is filed as ADME, organism-based.
Data set [8] relates to Mus musculus. Nature of the data set: Increase in food intake in DIO C57BL/6 mouse at 30 mg/kg, after 5 hrs relative to control. It is filed as functional.
Data set [9] deals with Rattus norvegicus. Briefly: Decrease in blood glucose level in DIO Wistar rat using at 10 mg/kg after 5 hrs by IPGTT test relative to control. It is filed as functional. The arrangement: scale not given: the % may be the effect or the level left.
In data set [10] the test system is Rattus norvegicus. Briefly: Half life in Wistar rat plasma at 0.7 mg/kg, iv. It is filed as ADME, organism-based. Set-up: dose 0.7 mg/kg, route intravenous. Particulars: in vivo.
Data set [11] in a line: AUC (0-t) in Wistar rat plasma at 0.7 mg/kg, iv. Set-up: dose 0.7 mg/kg, route intravenous. It is filed as ADME, organism-based.
Data set [12] in a line: Cmax in Wistar rat plasma at 0.7 mg/kg, iv. The format is ADME, organism-based. The arrangement: dose 0.7 mg/kg, route intravenous.
Data set [13] concerns Rattus norvegicus. Briefly: Volume of distribution at steady state in Wistar rat plasma at 0.7 mg/kg, iv. Set-up: dose 0.7 mg/kg, route intravenous. It is filed as ADME, organism-based. As to conditions: in vivo.
The nature of data set [14]: AUC in Wistar rat plasma at 3 mg/kg, po. The arrangement: dose 3 mg/kg, route oral. It is filed as ADME, organism-based. In short, it runs like this:
as §2

Data set [15] is described as follows: Cmax in Wistar rat plasma at 3 mg/kg, po. It is filed as ADME, organism-based. Set-up: dose 3 mg/kg, route oral. In short, it runs like this: as §2
The nature of data set [16]: Bioavailability in Wistar rat plasma at 3 mg/kg, po. The format is ADME, organism-based.
Data set [17] relates to Mus musculus. Briefly: Decrease in food intake in DIO C57BL/6 mouse at 30 mg/kg, po after 24 hrs relative to control. The format is functional, organism-based. Set-up: dose 30 mg/kg.
The test system of data set [18] is Mus musculus. Nature of the data set: Decrease in body weight in DIO C57BL/6 mouse at 10 mg/kg, po after 9 days. Set-up: dose 10 mg/kg. It is filed as functional, organism-based.
Data set [19] deals with Mus musculus. Briefly: Decrease in body weight in DIO C57BL/6 mouse at 30 mg/kg, po after 9 days. It is filed as functional.
The target of data set [20] is 5-hydroxytryptamine receptor 2B (Homo sapiens) (UniProt P41595). Nature of the data set: Binding affinity to 5HT2b receptor.
The target of data set [21] is 5-hydroxytryptamine receptor 2A (Homo sapiens) (UniProt P28223). Nature of the data set: Binding affinity to 5HT2a receptor.
Data set [22] addresses Motilin receptor (Homo sapiens) (UniProt O43193). Nature of the data set: Binding affinity to motilin receptor.
The species entered for a further data set is Homo sapiens. Nature of the data set: Binding affinity to calcium channel L type.
The nature of data set [23]: Cmax in Wistar rat plasma at 1 mg/kg, iv. The arrangement: dose 1 mg/kg, route intravenous. The format is ADME, organism-based.
Data set [24] can be described thus: Volume of distribution in Wistar rat plasma at 1 mg/kg, iv. It is filed as ADME, organism-based. The arrangement: dose 1 mg/kg, route intravenous. Particulars: read-out: Vdss.
Data set [25] in a line: Bioavailability in Wistar rat plasma at 1 mg/kg, iv. The format is ADME, organism-based.

Each structure is given as a SMILES string. Converted amounts (≈) assume the structure as drawn. The source made the active and inactive calls. The calls are words filed in the database; no cut-off is given here. Where only a bound is given, the exact number is not on record here.

Sequence of Ghrelin receptor (Q8MHZ5 whole entry): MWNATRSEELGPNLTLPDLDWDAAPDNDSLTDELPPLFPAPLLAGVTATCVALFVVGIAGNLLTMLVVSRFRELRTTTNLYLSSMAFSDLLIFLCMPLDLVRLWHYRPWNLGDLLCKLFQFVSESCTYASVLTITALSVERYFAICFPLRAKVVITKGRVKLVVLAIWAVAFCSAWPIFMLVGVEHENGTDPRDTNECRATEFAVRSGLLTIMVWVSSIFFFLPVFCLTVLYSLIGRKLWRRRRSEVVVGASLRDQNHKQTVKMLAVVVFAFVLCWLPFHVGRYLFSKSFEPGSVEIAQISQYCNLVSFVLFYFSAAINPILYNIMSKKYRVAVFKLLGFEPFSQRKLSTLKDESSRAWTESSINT
T1 sequence (Q92847 whole entry): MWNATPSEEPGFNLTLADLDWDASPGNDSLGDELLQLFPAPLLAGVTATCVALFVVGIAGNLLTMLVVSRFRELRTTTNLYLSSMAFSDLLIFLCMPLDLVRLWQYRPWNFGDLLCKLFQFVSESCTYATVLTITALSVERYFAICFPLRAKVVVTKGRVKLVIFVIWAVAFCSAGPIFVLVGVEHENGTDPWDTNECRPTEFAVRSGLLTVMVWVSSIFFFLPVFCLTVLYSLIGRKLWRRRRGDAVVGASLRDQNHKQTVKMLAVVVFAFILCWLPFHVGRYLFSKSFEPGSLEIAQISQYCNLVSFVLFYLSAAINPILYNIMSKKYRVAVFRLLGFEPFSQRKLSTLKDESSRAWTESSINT
Sequence of Cytochrome P450 2D6 (P10635 whole entry): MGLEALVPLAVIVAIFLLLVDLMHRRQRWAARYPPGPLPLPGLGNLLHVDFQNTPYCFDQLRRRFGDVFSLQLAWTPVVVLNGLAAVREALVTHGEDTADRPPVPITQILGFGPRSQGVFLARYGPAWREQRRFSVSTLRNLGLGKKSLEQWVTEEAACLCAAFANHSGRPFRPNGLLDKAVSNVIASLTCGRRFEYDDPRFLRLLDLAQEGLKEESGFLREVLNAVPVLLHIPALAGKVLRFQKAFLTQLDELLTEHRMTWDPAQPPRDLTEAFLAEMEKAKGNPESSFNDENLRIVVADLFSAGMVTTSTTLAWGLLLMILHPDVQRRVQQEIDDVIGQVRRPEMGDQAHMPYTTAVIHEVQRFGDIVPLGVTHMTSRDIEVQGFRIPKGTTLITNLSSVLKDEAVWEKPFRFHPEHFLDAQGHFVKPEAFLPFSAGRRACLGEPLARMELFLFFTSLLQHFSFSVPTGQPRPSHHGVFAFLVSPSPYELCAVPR
Sequence of 5-hydroxytryptamine receptor 2B (Homo sapiens) (P41595 whole entry): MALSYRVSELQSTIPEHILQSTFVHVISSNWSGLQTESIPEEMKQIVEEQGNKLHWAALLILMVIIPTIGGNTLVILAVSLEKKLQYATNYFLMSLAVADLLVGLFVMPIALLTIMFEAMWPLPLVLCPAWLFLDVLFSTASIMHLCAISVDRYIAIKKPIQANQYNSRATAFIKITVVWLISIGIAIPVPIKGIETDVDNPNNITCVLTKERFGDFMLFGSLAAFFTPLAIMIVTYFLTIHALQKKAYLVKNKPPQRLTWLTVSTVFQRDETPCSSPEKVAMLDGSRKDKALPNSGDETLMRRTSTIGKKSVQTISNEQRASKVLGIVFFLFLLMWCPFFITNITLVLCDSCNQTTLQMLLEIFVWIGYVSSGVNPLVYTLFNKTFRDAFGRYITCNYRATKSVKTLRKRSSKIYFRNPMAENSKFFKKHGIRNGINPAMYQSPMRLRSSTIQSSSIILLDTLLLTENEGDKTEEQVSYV
Sequence of Motilin receptor (Homo sapiens) (O43193 whole entry): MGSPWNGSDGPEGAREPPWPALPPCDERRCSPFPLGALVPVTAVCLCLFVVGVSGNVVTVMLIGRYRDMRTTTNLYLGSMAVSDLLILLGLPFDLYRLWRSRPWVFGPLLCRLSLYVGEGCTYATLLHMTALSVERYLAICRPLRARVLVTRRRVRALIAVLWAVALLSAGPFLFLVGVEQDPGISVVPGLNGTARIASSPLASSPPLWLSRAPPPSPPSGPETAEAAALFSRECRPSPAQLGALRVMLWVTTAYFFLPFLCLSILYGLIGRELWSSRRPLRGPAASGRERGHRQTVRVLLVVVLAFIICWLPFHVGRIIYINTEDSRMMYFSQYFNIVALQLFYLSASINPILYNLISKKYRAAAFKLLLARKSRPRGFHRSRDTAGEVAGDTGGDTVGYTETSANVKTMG
Sequence of 5-hydroxytryptamine receptor 2A (Homo sapiens) (P28223 whole entry): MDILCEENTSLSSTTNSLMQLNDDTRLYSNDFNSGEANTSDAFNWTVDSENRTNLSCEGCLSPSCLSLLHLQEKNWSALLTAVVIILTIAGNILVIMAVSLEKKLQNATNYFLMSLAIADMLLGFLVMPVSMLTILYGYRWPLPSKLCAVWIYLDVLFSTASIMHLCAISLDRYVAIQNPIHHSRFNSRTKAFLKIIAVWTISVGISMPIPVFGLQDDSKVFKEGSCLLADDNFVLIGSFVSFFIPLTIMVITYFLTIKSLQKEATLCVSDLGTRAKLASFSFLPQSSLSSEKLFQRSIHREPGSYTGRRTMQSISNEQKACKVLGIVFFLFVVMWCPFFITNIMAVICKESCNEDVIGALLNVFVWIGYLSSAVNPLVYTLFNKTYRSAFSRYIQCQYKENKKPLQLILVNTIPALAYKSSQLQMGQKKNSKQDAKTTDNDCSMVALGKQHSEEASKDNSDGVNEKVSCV

On to `CCCCN(C)c1ccc2nc(-c3ccccc3OC)n(CC3CCCN(CC)C3)c(=O)c2c1` (stereo unspecified), for which the Ki at Ghrelin receptor worked out at 20 nM. Moreover, in [1], the maximum concentration (Cmax) was below 20 nM.

For the molecule `CCN1CCC[C@H](Cn2c(-c3ccccc3C)nc3ccc(-c4ccc(Cl)cc4)cc3c2=O)C1`, the Ki on Ghrelin receptor was found to be 1.7 nM; in [5] it was 120 nM. Moreover, in data set [2], the E/Emax was determined as 0%. Besides, the antagonist equilibrium constant (Kb) in data set [3] was 2.8 nM. For the same molecule, the values for the Cmax in [4] and in [7] were 120 nM and 2200 nM, respectively. In [6], this molecule yielded a solubility of 80 µM (≈ 37.8 µg/mL). This molecule also gave an IC50 at Cytochrome P450 2D6 of 6.1 µM. Also, in the data set with Brain, the Drug uptake turned out to be 22%. The Activity in the data set on Mus musculus [8] is on record as -17%; with Rattus norvegicus [9] it was -13%.

The molecule `CC(C)c1nc2ccc(-c3ccc(F)cc3)cc2c(=O)n1C[C@H]1CCCN(C(C)C)C1` had a t1/2 in the data set with Rattus norvegicus [10] of 16 h. In addition, the inhibition constant (Ki) was 39 nM at Ghrelin receptor and above 1000 nM in data set [5]. Besides, the E/Emax in data set [2] came to 15%. In addition, the Kb in [3] was determined as 14 nM. Also, the Cmax in data set [4] was determined as 150 nM; in data set [12] it was 100 ng/mL; in data set [15] it was 70 ng/mL; in data set [7], 800 nM. The molecule also returned a solubility in [6] of 280 µM (≈ 118 µg/mL). Further, the IC50 against Cytochrome P450 2D6 stood at 0.15 µM. This molecule displayed an AUC(0-t) in data set [11] of 580 ng·h/mL. In the data set with Rattus norvegicus [13], this molecule yielded a distribution volume (Vdss) of 0.68 L/kg. The AUC in data set [14] was determined as 1700 ng·h/mL. In data set [16], this molecule came in with a bioavailability of 69%. The outcome in the data set with Mus musculus [17], with Mus musculus [18] and with Mus musculus [19] was Active. The same molecule returned a Drug uptake in the data set on Brain of 76%. Also, the Activity is -17% with Mus musculus [8]; -20% in the data set on Rattus norvegicus [9]; above 1 µM in data set [20]; above 1 µM in data set [21]; above 1 µM in data set [22]; above 1 µM in the data set filed under Homo sapiens.

Turning to `Cc1nc2ccc(Oc3ccc(F)cc3)cc2c(=O)n1C[C@H]1CCCN(C(C)C)C1`, the Ki on Ghrelin receptor was 17 nM; in data set [5] it was above 1000 nM. Also, the E/Emax in [2] came to 11%. In data set [3], the Kb is 11 nM. In addition, the Cmax in data set [4] was 220 nM; in [15], 80 ng/mL; in [23] it was 110 ng/mL; in [7], 3400 nM. The solubility in [6] was determined as 500 µM (≈ 205 µg/mL). This molecule yielded an exposure (AUC) in data set [14] of 1300 ng·h/mL. This molecule also had a bioavailability in data set [16] of 85%. Also, the Vd in [24] was found to be 19.2 L/kg. Besides, the result in the data set with Mus musculus [17] was Active. Besides, the Activity result with Mus musculus [19] was “<=5%”; with Mus musculus [8], -12%; in the data set with Rattus norvegicus [9], -23%; in data set [20] it was above 1 µM; in [21], above 1 µM; in data set [22], above 1 µM. Also, in the data set listed under Homo sapiens, the Activity is above 1 µM. The same molecule registered a Drug uptake in the data set with Brain of 19%.

For the molecule `CCN1CCCC(Cn2c(-c3ccccc3C)nc3ccc(-c4ccc(Cl)cc4)cc3c2=O)C1.Cl` (stereo unspecified), the bioavailability in [16] and in data set [25] was 29% throughout.

The term Ki denotes a measure of affinity in units of concentration, obtained from inhibition or displacement. For orientation: Cmax means the highest concentration seen after dosing. The Kb is the equilibrium dissociation constant of an antagonist, usually derived from a functional assay. For orientation: solubility means how much of the substance goes into solution per volume. A word on the IC50: it is the concentration that gives 50% inhibition. For orientation: AUC(0-t) means the area under the concentration-time curve up to a stated or last time point. As usually defined, the Vdss is a proportionality between amount in the body and measured concentration, not a real space. Broadly, the AUC is the area under the concentration-time curve, a measure of exposure. A word on the bioavailability: it is the share of a dose that reaches the circulation, judged against a reference dose that is usually intravenous.
